According to ChEMBL document CHEMBL1122116, “Antiparasitic agents. 5. Synthesis and anthelmintic activities of novel 2-heteroaromatic-substituted isothiocyanatobenzoxazoles and benzothiazoles” (J Med Chem, 1982):

Key:
Rodentolepis nana = test: Mouse oral clearance was measured against Hymenolepiasis nana.; format: functional; design: concentration or dose not given beside the values
How it was run: (§1)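 Mice experimentally infected with N. dubius (nematode) or H. nana (tapeworm) received the compound in the diet at 0.2%. Read-out is percent clearance of worms after oral dosing.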

[1] = test system: Heligmosomoides polygyrus; test: Mouse oral clearance was measured against Nematospiroides dubius; format: functional; design: concentration or dose not given beside the values; how it was run: as §1
Ovis aries [2] = test: Percent reduction in nematode fecal egg count was measured in sheep following 50 mg/kg p.o.; format: functional; settings: route oral
[3] = test system: Heligmosomoides polygyrus; test: Titration of anthelmintic activity against Nematospiroides dubius in mice at 0.05 concentration of diet.; format: ADME, organism-based; settings: in vivo, po
How it was run: (§2)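 Titration in mice experimentally infected with N. dubius, with the compound mixed into the diet at a series of levels. Read-out is nematode clearance.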

[4] = test system: Heligmosomoides polygyrus; test: Titration of anthelmintic activity against Nematospiroides dubius in mice at 0.0125 concentration of diet.; format: ADME, organism-based; settings: in vivo, po; how it was run: as §2
[5] = test system: Heligmosomoides polygyrus; test: Titration of anthelmintic activity against Nematospiroides dubius in mice at 0.025 concentration of diet.; format: ADME, organism-based; settings: in vivo, po; how it was run: as §2
[6] = test system: Heligmosomoides polygyrus; test: Titration of anthelmintic activity against Nematospiroides dubius in mice at 0.1 concentration of diet.; format: ADME, organism-based; settings: in vivo, po; how it was run: as §2
[7] = test system: Heligmosomoides polygyrus; test: Titration of anthelmintic activity against Nematospiroides dubius in mice at 0.2 concentration of diet.; format: ADME, organism-based; settings: in vivo, po; how it was run: as §2
Ovis aries [8] = test: Percent reduction in fecal egg count was measured in sheep dosed at 25 mg/kg.; format: functional
Ovis aries [9] = test: Percent reduction in fecal egg count was measured in sheep dosed at 44 mg/kg.; format: functional
Ovis aries [10] = test: Percent reduction in fecal egg count was measured in sheep dosed at 50 mg/kg.; format: ADME, organism-based; design: dose 50 mg/kg; settings: in vivo
Ovis aries [11] = test: Percent reduction in fecal egg count was measured in sheep dosed at 100 mg/kg.; format: functional
Ovis aries [12] = test: Percent reduction in fecal egg count was measured in sheep dosed at 58 mg/kg.; format: functional

SMILES	Activity (Rodentolepis nana)	Activity [1]	Reduction (Ovis aries [2])	further results
S=C=Nc1ccc2oc(-c3cccs3)nc2c1	0%	98%	–	–
Cn1cccc1-c1nc2cc(N=C=S)cc(Cl)c2o1	0%	0%	–	–
S=C=Nc1cc(Cl)c2oc(-c3ccc(Cl)nc3)nc2c1	0%	0%	–	–
CN1CCN(Cc2ccc(-c3nc4cc(N=C=S)ccc4o3)s2)CC1	0%	0%	–	–
S=C=Nc1ccnc(-c2nc3ccccc3o2)c1	0%	0%	10%	–
Cc1ccc(-c2nc3cc(N=C=S)ccc3o2)s1	33%	0%	–	–
COc1cc2sc(-c3cccnc3)nc2cc1N=C=S	0%	5%	40%	–
Cc1cc2oc(-c3ccccn3)nc2cc1N=C=S	0%	0%	90%	–
S=C=Nc1ccc2oc(-c3ccc(CN4CCOCC4)o3)nc2c1	0%	0%	–	–
CN(C)c1ccc(-c2nc3cc(N=C=S)ccc3o2)cn1.CN(C)c1ccc(-c2nc3ccc(N=C=S)cc3o2)cn1	0%	0%	–	–
CN1CCN(c2ccc(-c3nc4cc(N=C=S)ccc4o3)cn2)CC1	0%	0%	0%	–
S=C=Nc1ccc2nc(-c3ccccn3)oc2c1.S=C=Nc1ccc2oc(-c3ccccn3)nc2c1	50%	0%	35%	–
S=C=Nc1ccc2nc(-c3cnccn3)oc2c1.S=C=Nc1ccc2oc(-c3cnccn3)nc2c1	–	0%	93%	–
S=C=Nc1cc(Cl)c2oc(-c3cccs3)nc2c1	0%	0%	–	–
Cn1cccc1-c1nc2cc(N=C=S)ccc2o1	25%	100%	34%	Activity [3]: 45%; Activity [4]: 0%; Activity [5]: 25%; Activity [6]: 81%; Activity [7]: 100%
S=C=Nc1ccc2nc(-c3cccnc3)oc2c1	0%	46%	78%	–
S=C=Nc1ccc2[nH]c(-c3ccccn3)nc2c1	100%	0%	100%	–
Cc1ccsc1-c1nc2cc(N=C=S)ccc2o1	0%	78%	–	–
S=C=Nc1ccc2oc(-c3ccc(CN4CCOCC4)s3)nc2c1	66%	0%	–	–
S=C=Nc1ccc2oc(-c3ccncc3)nc2c1	0%	0%	40%	–

SMILES	Activity (Rodentolepis nana)	Activity [1]	Reduction (Ovis aries [2])	further results
S=C=Nc1ccc2nc(-c3cccnc3)oc2c1.S=C=Nc1ccc2oc(-c3cccnc3)nc2c1	–	–	–	Reduction (Ovis aries [8]): 94%
S=C=Nc1ccc2nc(-c3ccccn3)sc2c1	75%	0%	65%	–
S=C=Nc1ccc2nc(-c3cccnc3)sc2c1.S=C=Nc1ccc2sc(-c3cccnc3)nc2c1	100%	99%	99%	–
Cc1cc2nc(-c3cccnc3)oc2cc1N=C=S	0%	0%	–	Reduction (Ovis aries [9]): 99%
S=C=Nc1ccc2oc(-c3ccc(Cl)nc3)nc2c1	0%	0%	97%	–
c1ccc2[nH]c(-c3cscn3)nc2c1 [THIABENDAZOLE]	–	–	–	Activity [4]: 40%; Activity [5]: 47%; Activity [6]: 89%; Activity [7]: 96%
S=C=Nc1ccc2sc(-c3cccnc3)nc2c1	0%	58%	–	–
Cc1cc2oc(-c3cccnc3)nc2cc1N=C=S	0%	99%	–	Reduction (Ovis aries [8]): 0%
CCN(CC)Cc1ccc(-c2nc3cc(N=C=S)ccc3o2)s1.Cl	0%	0%	–	–
S=C=Nc1ccc2oc(-c3cccnc3)nc2c1	–	–	–	Reduction (Ovis aries [10]): 69%
S=C=Nc1ccc2oc(-c3ccco3)nc2c1	0%	100%	–	Activity [3]: 39%; Activity [4]: 0%; Activity [5]: 0%; Activity [6]: 88%; Activity [7]: 100%; Reduction (Ovis aries [11]): 97%
Cc1ccc(-c2nc3cc(N=C=S)ccc3o2)o1	66%	100%	–	Reduction (Ovis aries [11]): 97%
S=C=Nc1ccc2oc(-c3ccccc3)nc2c1	0%	60%	57%	–
S=C=Nc1ccc2sc(-c3cccs3)nc2c1	0%	61%	57%	–
S=C=Nc1cc(Cl)c2oc(-c3cccnc3)nc2c1	0%	0%	0%	–
S=C=Nc1ccc2nc(-c3cccs3)oc2c1	0%	0%	–	–
S=C=Nc1ccc2nc(-c3ccc(N4CCOCC4)nc3)oc2c1.S=C=Nc1ccc2oc(-c3ccc(N4CCOCC4)nc3)nc2c1	0%	0%	27%	–
S=C=Nc1ccc2oc(-c3sccc3CN3CCOCC3)nc2c1	0%	0%	–	–
S=C=Nc1ccc2sc(-c3ccccn3)nc2c1	50%	20%	–	Reduction (Ovis aries [12]): 36%
